Measurements reported in ChEMBL document CHEMBL1154236, “Monoterpenes from Paeonia albiflora and their inhibitory activity on nitric oxide production by lipopolysaccharide-activated microglia” (J Nat Prod, 2009).
pIC50: −log10 of the molar value.

Columns and labels:
N9 [1] = assay: Antiinflammatory activity against mouse N9 cells assessed as LPS-induced nitric oxide production at 30 uM after 48 hrs by Griess reaction relative to control; conditions: N9, 48 h
N9 [2] = assay: Antiinflammatory activity against mouse N9 cells assessed as LPS-induced nitric oxide production at 10 uM after 48 hrs by Griess reaction relative to control; conditions: N9, 48 h
N9 [3] = assay: Antiinflammatory activity against mouse N9 cells assessed as LPS-induced nitric oxide production at 1 uM after 48 hrs by Griess reaction relative to control; conditions: N9, 48 h
N9 [4] = assay: Antiinflammatory activity against mouse N9 cells assessed as LPS-induced nitric oxide production at 3 uM after 48 hrs by Griess reaction relative to control; conditions: N9, 48 h
N9 [5] = assay: Cytotoxicity against LPS-stimulated mouse N9 cells at 1 to 30 uM after 48 hrs by MTT assay; format: cell-based; conditions: n9, 48 h
In short: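 N9 microglia seeded at 5 × 10^4 cells/well and exposed to compounds with LPS (1 µg/mL) for 48 h. MTT 0.25 mg/mL then added for 3 h at 37 °C. Formazan dissolved in DMSO and absorbance read at 490 nm.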

N9 [6] = assay: Antiinflammatory activity against mouse N9 cells assessed as inhibition of LPS-induced nitric oxide production after 48 hrs by Griess reaction relative to control; conditions: N9, 48 h

pIC50 (N9 [6])	SMILES	NO production (% of LPS control) at 30 µM (N9 [1]) [%]	NO production (% of LPS control) at 10 µM (N9 [2]) [%]	NO production (% of LPS control) at 1 µM (N9 [3]) [%]	NO production (% of LPS control) at 3 µM (N9 [4]) [%]	Activity (N9 [5])
–	C[C@@]12C[C@@]3(O)O[C@@H](O1)[C@]1(COC(=O)c4ccccc4)[C@@H]3C[C@]12O[C@@H]1O[C@H](COC(=O)c2ccccc2)[C@@H](O)[C@H](O)[C@H]1O [BENZOYLPAEONIFLORIN]	68.6	79.5	86.3	81.4	Toxic
< 4.00	CO[C@@H]1C[C@]2(C)OC(=O)[C@]3(COC(=O)c4ccccc4)[C@@H]1C[C@@]23O[C@@H]1O[C@H](CO)[C@@H](O)[C@H](O)[C@H]1O	102	95.5	91.5	91.6	–
< 4.00	COc1cc(COC[C@H]2O[C@@H](O[C@@]34C[C@H]5[C@@]3(COC(=O)c3ccccc3)[C@H]3O[C@]5(O)C[C@]4(C)O3)[C@H](O)[C@@H](O)[C@@H]2O)ccc1O	90.1	99.8	107	106	–
4.86	CO[C@H]1O[C@@]2(C)CC(=O)[C@H]3C[C@]2(O[C@@H]2O[C@H](COC(=O)c4cc(O)c(O)c(O)c4)[C@@H](O)[C@H](O)[C@H]2O)[C@]13COC(=O)c1ccccc1 [PAEONIDANIN B]	43.5	52.2	63	64.1	–
4.19	C[C@]12CC(=O)[C@H]3C[C@]1(O[C@@H]1O[C@H](CO)[C@@H](O)[C@H](O)[C@H]1O)[C@]3(COC(=O)c1ccccc1)[C@@H](OC[C@H]1O[C@@H](O[C@@]34C[C@H]5[C@@]3(COC(=O)c3ccccc3)[C@H]3O[C@]5(O)C[C@]4(C)O3)[C@H](O)[C@@H](O)[C@@H]1O)O2 [PAEONIDANIN E]	69.2	88.8	102	102	–
< 4.00	CO[C@]12C[C@]3(C)O[C@H](O1)[C@]1(COC(=O)c4ccccc4)[C@@H]2C[C@]13O[C@@H]1O[C@H](CO)[C@@H](O)[C@H](O)[C@H]1O	90.4	107	111	109	–
4.89	C[C@@]12C[C@@]3(O)O[C@@H](O1)[C@]1(COC(=O)c4ccc(O)cc4)[C@@H]3C[C@]12O[C@@H]1O[C@H](COC(=O)c2ccccc2)[C@@H](O)[C@H](O)[C@H]1O [MUDANPIOSIDE C]	38.5	57.5	71.8	66.7	–
–	C[C@@]12C[C@@]3(O)O[C@@H](O1)[C@]1(COC(=O)c4ccccc4)[C@@H]3C[C@]12O[C@@H]1O[C@H](COC(=O)c2cc(O)c(O)c(O)c2)[C@@H](O)[C@H](O)[C@H]1O [GALLOYLPAEONIFLORIN]	69.5	62.1	82.1	84.4	Toxic
4.87	COc1cc(/C=C/C(=O)CC(=O)/C=C/c2ccc(O)c(OC)c2)ccc1O [CURCUMIN]	35.2	56.1	86.6	75.6	–
< 4.00	CO[C@]12C[C@]3(C)O[C@H](O1)[C@]1(COC(=O)c4ccccc4)[C@@H]2C[C@]13O[C@@H]1O[C@H](COC(=O)c2cc(O)c(O)c(O)c2)[C@@H](O)[C@H](O)[C@H]1O	102	108	80.8	113	–
4.65	CO[C@]12C[C@]3(C)O[C@H](O1)[C@]1(COC(=O)c4ccccc4)[C@@H]2C[C@]13O[C@@H]1O[C@H](COC(=O)c2ccccc2)[C@@H](O)[C@H](O)[C@H]1O	34.9	70.4	91.9	95.5	–
< 4.00	CO[C@]12C[C@]3(C)O[C@H](O1)[C@]1(CO)[C@@H]2C[C@]13O[C@@H]1O[C@H](CO)[C@@H](O)[C@H](O)[C@H]1O	78.9	97.4	101	104	–
